Test results taken from ChEMBL document CHEMBL1132286, “Design, synthesis, and dopamine receptor modulating activity of spiro bicyclic peptidomimetics of L-prolyl-L-leucyl-glycinamide” (J Med Chem, 1999).
“And” between values parts separate entries of the source, which are not always exact repeats. Equal entries are not always repeated. Peptide text beside a SMILES is read from it.

What was measured:
[1] = tested on: Rattus norvegicus; test: Percent increase in apomorphine induced rotational behavior in the 6-hydroxydopamine lesioned rat model of hemiparkinsonism by 0.01 mg/Kg of compound given intraperitoneally; format: functional
Summary of the method: (§1)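 Rats with a unilateral 6-hydroxydopamine lesion of the substantia nigra received the test compound ip (0.00001–1 mg/kg) together with apomorphine (0.25 mg/kg, ip), n = 4. Contralateral rotations were counted over 10 min and expressed as percent change from the control rotational response, mean ± SEM.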

[2] = biological target: T1, D(2) dopamine receptor (Homo sapiens, UniProt P14416); test: Percent of Dopamine receptor D2 in low affinity state for the compound in presence of Gpp(NH)p
T1 sequence (P14416 whole entry): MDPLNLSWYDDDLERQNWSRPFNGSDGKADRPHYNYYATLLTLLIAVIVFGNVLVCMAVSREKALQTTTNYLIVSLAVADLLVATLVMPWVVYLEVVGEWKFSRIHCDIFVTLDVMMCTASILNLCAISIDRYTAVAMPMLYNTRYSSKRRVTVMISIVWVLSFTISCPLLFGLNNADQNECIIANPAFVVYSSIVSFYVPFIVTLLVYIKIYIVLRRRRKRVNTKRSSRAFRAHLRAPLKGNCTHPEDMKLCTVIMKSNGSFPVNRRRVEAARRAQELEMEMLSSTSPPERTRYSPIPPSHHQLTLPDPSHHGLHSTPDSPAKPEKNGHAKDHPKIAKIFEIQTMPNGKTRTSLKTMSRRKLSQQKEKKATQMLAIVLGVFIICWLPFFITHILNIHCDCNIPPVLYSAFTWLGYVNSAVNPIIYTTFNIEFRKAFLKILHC
Summary of the method: (§2)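 D2 receptor binding: [3H]spiroperidol displaced by the agonist N-propylnorapomorphine, run without or with Gpp(NH)p (100 μM). The assay was done either with 100 nM test-compound pretreatment or untreated as its control. High- and low-affinity dissociation constants (KH, KL) and receptor fractions (RH, RL, RH/RL) are reported. Values are mean ± SEM of 3–4 separate experiments, each done in duplicate or triplicate.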

[3] = biological target: T1, D(2) dopamine receptor; test: Percent of Dopamine receptor D2 in low affinity state for the compound in presence of Gpp(NH)p (pretreatment with 100 nM of compound).; summary of the method: as §2
[4] = biological target: T1, D(2) dopamine receptor; test: Inhibitor constant of compound for high affinity component of [3H]spiroperidol/N-propylnorapomorphine binding to Dopamine receptor D2 in absence of Gpp(NH)p; summary of the method: as §2
[5] = biological target: T1, D(2) dopamine receptor; test: Percent of Dopamine receptor D2 in low affinity state for the compound in absence of Gpp(NH)p (pretreatment with 100 nM of compound).; summary of the method: as §2
[6] = biological target: T1, D(2) dopamine receptor; test: Ratio of the high affinity state over low affinity state of dopamine D2 receptor in the absence of Gpp(NH)p. (pretreatment with 100 nM of compound).; summary of the method: as §2
[7] = biological target: T1, D(2) dopamine receptor; test: Inhibitor constant of compound for high affinity component of [3H]spiroperidol/N-propylnorapomorphine binding to Dopamine receptor D2 in presence of Gpp(NH)p; summary of the method: as §2
[8] = biological target: T1, D(2) dopamine receptor; test: Percent of Dopamine receptor D2 in high affinity state for the compound in presence of Gpp(NH)p; summary of the method: as §2
[9] = biological target: T1, D(2) dopamine receptor; test: Inhibitor constant of compound for high affinity component of [3H]spiroperidol/N-propylnorapomorphine binding to Dopamine receptor D2 in absence of Gpp(NH)p (pretreatment with 100 nM of compound); summary of the method: as §2
[10] = biological target: T1, D(2) dopamine receptor; test: Percent of Dopamine receptor D2 in high affinity state for the compound in presence of Gpp(NH)p (pretreatment with 100 nM of compound).; summary of the method: as §2
[11] = biological target: T1, D(2) dopamine receptor; test: Ratio of the high affinity state over low affinity state of dopamine D2 receptor in the presence of Gpp(NH)p. (pretreatment with 100 nM of compound).; summary of the method: as §2
[12] = biological target: T1, D(2) dopamine receptor; test: Inhibitor constant of compound for high affinity component of [3H]spiroperidol/N-propylnorapomorphine binding to Dopamine receptor D2 in presence of Gpp(NH)p (pretreatment with 100 nM of compound); summary of the method: as §2
[13] = biological target: T1, D(2) dopamine receptor; test: Inhibitor constant of compound for low affinity component of [3H]spiroperidol/N-propylnorapomorphine binding to Dopamine receptor D2 in absence of Gpp(NH)p; summary of the method: as §2
[14] = biological target: T1, D(2) dopamine receptor; test: Percent of Dopamine receptor D2 in high affinity state for the compound in absence of Gpp(NH)p (pretreatment with 100 nM of compound).; summary of the method: as §2
[15] = biological target: T1, D(2) dopamine receptor; test: Percent of Dopamine receptor D2 in high affinity state for the compound in absence of Gpp(NH)p; summary of the method: as §2
[16] = biological target: T1, D(2) dopamine receptor; test: Inhibitor constant of compound for low affinity component of [3H]spiroperidol/N-propylnorapomorphine binding to Dopamine receptor D2 in presence of Gpp(NH)p; summary of the method: as §2
[17] = biological target: T1, D(2) dopamine receptor; test: Inhibitor constant of compound for low affinity component of [3H]spiroperidol/N-propylnorapomorphine binding to Dopamine receptor D2 in absence of Gpp(NH)p (pretreatment with 100 nM of compound); summary of the method: as §2
[18] = biological target: T1, D(2) dopamine receptor; test: Ratio of the high affinity state over low affinity state of dopamine D2 receptor in the absence of Gpp(NH)p.; summary of the method: as §2
[19] = biological target: T1, D(2) dopamine receptor; test: Ratio of the high affinity state over low affinity state of dopamine D2 receptor in the presence of Gpp(NH)p.; summary of the method: as §2
[20] = biological target: T1, D(2) dopamine receptor; test: Percent of Dopamine receptor D2 in low affinity state for the compound in absence of Gpp(NH)p; summary of the method: as §2
[21] = tested on: Rattus norvegicus; test: Percent increase in apomorphine induced rotational behavior in the 6-hydroxydopamine lesioned rat model of hemiparkinsonism by 0.001 mg/Kg of compound given intraperitoneally; format: functional; summary of the method: as §1

Row | Structure (SMILES) | RL [2] [%] | RL [3] [%] | Ki [4] [nM] | RL [5] [%] | RH/RL [6] | Ki [7] [nM] | RH [8] [%] | Ki [9] [nM] | RH [10] [%] | RH/RL [11] | Ki [12] [nM] | Ki [13] [nM] | RH [14] [%] | RH [15] [%] | Ki [16] | Ki [17] [nM] | RH/RL [18] | RH/RL [19] | RL [20] [%] | also measured
1 | NC(=O)C1CCS[C@@H]2C[C@]3(CCCN3C(=O)[C@@H]3CCCN3)C(=O)N12 (some centres undefined) | 85 | 47 | 0.071 | 36 | 1.77 | 0.122 | 15 | 0.031 | 53 | 1.12 | 0.064 | 196 | 64 | 52 | 246 nM and 202 nM | 168 | 1.08 | 0.17 | 48 | Activity [1]: 95%
2 | NC(=O)[C@H]1CS[C@@H]2CC[C@]3(CCCN3C(=O)[C@@H]3CCCN3)C(=O)N12 | 83 | 45 | 0.067 | 32 | 2.12 | 0.196 | 17 | 0.05 | 55 | 1.22 | 0.09 | 190 | 68 | 53 | 260 nM and 211 nM | 188 | 1.13 | 0.2 | 47 | Activity [21]: 88%
3 | CC(C)C[C@H](NC(=O)[C@@H]1CCCN1)C(=O)NCC(N)=O (H-Pro-Leu-Gly-NH2) | 82 | 72 | 0.09 | 41 | 1.48 | 0.13 | 19 | 0.04 | 32 | 0.44 | 0.06 | 73.2 | 61 | 49 | 60 nM and 78 nM | 60.1 | 0.96 | 0.23 | 51 | 
